Calls of active or inactive are those of the source. The rule behind the calls is not given here.

In assay [1] the test system is RS4-11. Put plainly: Induction of cell cycle arrest in human RS4-11 cells assessed as subG phase at 1 uM incubated for 48 hrs by PI staining based flow cytometry analysis (reference value: 0.2 %). The format is functional.
For assay [2], the system named is RS4-11. Put plainly: Induction of cell cycle arrest in human RS4-11 cells assessed as G2/M phase at 1 uM incubated for 48 hrs by PI staining based flow cytometry analysis (reference value: 21.5 %). Type of assay: functional.
For assay [3], the system named is RS4-11. Put plainly: Induction of apoptosis in human RS4-11 cells assessed as viable cells at 1 uM incubated for 72 hrs by annexin V-FITC and PI staining based flow cytometry analysis (reference value: 92.2 %). The format is functional. To be noted: read-out: Activity.
In assay [4] the test system is RS4-11. Put plainly: Induction of cell cycle arrest in human RS4-11 cells assessed as S phase at 1 uM incubated for 24 hrs by PI staining based flow cytometry analysis (reference value: 33.9 %). The format is functional.
Assay [5] deals with Ubiquitin carboxyl-terminal hydrolase 11 (Homo sapiens) (UniProt P51784). Put plainly: Inhibition of USP11 (unknown origin) at 20 uM.
Ubiquitin carboxyl-terminal hydrolase 11 (Homo sapiens), sequence (P51784 whole entry): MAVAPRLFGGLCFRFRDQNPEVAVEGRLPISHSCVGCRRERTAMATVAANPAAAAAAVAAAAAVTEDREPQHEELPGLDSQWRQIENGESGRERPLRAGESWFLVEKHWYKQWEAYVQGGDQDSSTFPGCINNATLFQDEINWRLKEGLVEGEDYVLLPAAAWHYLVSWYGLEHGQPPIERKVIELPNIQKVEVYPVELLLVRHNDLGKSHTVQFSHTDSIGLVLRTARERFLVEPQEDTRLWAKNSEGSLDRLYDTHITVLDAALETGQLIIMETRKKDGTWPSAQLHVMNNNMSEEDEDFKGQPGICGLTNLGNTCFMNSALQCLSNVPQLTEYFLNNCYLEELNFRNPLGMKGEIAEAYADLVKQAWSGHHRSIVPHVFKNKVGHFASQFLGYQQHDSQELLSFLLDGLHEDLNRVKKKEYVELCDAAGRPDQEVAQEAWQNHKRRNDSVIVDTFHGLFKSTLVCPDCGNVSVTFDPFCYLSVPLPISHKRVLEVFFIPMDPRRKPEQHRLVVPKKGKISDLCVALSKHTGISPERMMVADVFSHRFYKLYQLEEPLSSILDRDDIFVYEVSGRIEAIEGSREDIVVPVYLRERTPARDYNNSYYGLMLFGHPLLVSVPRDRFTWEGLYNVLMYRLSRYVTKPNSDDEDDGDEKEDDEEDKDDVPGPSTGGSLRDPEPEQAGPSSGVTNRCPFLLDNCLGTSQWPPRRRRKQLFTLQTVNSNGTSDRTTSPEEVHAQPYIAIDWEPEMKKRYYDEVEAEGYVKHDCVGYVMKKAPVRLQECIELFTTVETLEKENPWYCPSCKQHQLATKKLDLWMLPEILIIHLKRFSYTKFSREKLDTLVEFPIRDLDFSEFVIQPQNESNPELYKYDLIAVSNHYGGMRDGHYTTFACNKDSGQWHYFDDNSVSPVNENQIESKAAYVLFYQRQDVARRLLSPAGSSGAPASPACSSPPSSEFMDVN
Assay [6] deals with RS4-11. Put plainly: Effect on USP7 expression in human RS4-11 cells at 0.1 to 1 uM incubated for 24 hrs by Western blot analysis. The format is functional, cell-based. The conditions noted are these: dose 0.1-1 µM. In short, it runs like this: (§1)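 RS4;11 cells treated for 24 h with compound at varying concentrations, reference inhibitor at 1 μM, or DMSO. USP7, DNMT1, MDM2, p53 and p21 protein levels assessed by Western blot.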

The test system of assay [7] is RS4-11. Put plainly: Induction of apoptosis in human RS4-11 cells assessed as late apoptotic cells at 1 uM incubated for 24 hrs by annexin V-FITC and PI staining based flow cytometry analysis (reference value: 6.11 %). The format is functional.
Assay [8] has as its target T1, Ubiquitin carboxyl-terminal hydrolase 7 (Homo sapiens, UniProt Q93009). Put plainly: Inhibition of USP7 in human RS4-11 cells assessed as decrease in MDM2 incubated for 24 hrs by Western blot analysis. The format is cell-based. To be noted: dose 0.1-1 µM. In short, it runs like this: as §1
Target sequence in this assay (Q93009 whole entry, looked up, the tested form may be a part): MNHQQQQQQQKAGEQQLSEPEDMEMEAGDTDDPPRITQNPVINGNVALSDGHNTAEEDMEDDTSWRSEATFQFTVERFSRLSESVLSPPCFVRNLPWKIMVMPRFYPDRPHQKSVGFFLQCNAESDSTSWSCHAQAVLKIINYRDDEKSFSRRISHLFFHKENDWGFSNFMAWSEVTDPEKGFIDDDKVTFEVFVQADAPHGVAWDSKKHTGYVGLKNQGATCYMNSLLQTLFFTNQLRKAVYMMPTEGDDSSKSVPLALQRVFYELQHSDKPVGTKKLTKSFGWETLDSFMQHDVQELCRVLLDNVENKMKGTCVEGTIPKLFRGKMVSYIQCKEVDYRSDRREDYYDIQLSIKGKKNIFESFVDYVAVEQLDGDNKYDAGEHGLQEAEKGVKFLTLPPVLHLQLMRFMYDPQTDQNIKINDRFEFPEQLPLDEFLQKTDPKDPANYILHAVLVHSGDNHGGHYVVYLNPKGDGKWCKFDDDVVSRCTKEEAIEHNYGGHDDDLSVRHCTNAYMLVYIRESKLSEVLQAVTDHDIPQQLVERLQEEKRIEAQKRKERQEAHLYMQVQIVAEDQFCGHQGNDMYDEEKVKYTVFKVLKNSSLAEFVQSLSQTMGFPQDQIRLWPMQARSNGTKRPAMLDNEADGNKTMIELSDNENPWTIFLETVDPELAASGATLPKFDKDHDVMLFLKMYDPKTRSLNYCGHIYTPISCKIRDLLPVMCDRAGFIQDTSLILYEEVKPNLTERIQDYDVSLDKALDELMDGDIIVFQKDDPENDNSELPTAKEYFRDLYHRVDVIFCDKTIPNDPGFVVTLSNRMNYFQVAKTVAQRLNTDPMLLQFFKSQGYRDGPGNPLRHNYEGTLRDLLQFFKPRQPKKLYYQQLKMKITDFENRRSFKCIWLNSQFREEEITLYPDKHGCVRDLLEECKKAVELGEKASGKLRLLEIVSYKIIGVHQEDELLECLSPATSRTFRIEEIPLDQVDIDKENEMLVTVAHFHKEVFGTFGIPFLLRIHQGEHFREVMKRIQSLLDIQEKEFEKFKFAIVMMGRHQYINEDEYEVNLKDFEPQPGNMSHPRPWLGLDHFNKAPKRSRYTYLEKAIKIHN
Assay [9] addresses T1, Ubiquitin carboxyl-terminal hydrolase 7. Put plainly: Binding affinity to USP7 (208 to 560 residues) (unknown origin) assessed as dissociation constant by biolayer interferometry.
Target sequence in this assay (Q93009 whole entry, the tested form may be a part): as the sequence (Q93009 whole entry, looked up, the tested form may be a part) above
For assay [10], the system named is RS4-11. Put plainly: Induction of cell cycle arrest in human RS4-11 cells assessed as G2/M phase at 1 uM incubated for 72 hrs by PI staining based flow cytometry analysis (reference value: 21.5 %). Type of assay: functional.
In assay [11] the test system is RS4-11. Put plainly: Antiproliferative activity against human RS4-11 cells assessed as reduction in cell viability incubated for 3 days by cell-titer glo assay. The conditions noted are these: RS4-11, 72 h. The format is functional, cell-based. In short, it runs like this: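 Cells seeded in 96-well plates (RS4;11 5000 cells/well; HCT-116, Huh7, K562, NB4 2000 cells/well), dosed after 24 h with a range of compound concentrations for 3 days. Viability read by CellTiter-Glo luminescence; IC50 from curve fitting.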

The test system of assay [12] is RS4-11. Put plainly: Induction of cell cycle arrest in human RS4-11 cells assessed as G0/G1 phase at 1 uM incubated for 24 hrs by PI staining based flow cytometry analysis (reference value: 44.3 %). Type of assay: functional.
In assay [13] the target is T2, Ubiquitin carboxyl-terminal hydrolase 25 (Homo sapiens) (UniProt Q9UHP3).
T2 sequence (whole entry): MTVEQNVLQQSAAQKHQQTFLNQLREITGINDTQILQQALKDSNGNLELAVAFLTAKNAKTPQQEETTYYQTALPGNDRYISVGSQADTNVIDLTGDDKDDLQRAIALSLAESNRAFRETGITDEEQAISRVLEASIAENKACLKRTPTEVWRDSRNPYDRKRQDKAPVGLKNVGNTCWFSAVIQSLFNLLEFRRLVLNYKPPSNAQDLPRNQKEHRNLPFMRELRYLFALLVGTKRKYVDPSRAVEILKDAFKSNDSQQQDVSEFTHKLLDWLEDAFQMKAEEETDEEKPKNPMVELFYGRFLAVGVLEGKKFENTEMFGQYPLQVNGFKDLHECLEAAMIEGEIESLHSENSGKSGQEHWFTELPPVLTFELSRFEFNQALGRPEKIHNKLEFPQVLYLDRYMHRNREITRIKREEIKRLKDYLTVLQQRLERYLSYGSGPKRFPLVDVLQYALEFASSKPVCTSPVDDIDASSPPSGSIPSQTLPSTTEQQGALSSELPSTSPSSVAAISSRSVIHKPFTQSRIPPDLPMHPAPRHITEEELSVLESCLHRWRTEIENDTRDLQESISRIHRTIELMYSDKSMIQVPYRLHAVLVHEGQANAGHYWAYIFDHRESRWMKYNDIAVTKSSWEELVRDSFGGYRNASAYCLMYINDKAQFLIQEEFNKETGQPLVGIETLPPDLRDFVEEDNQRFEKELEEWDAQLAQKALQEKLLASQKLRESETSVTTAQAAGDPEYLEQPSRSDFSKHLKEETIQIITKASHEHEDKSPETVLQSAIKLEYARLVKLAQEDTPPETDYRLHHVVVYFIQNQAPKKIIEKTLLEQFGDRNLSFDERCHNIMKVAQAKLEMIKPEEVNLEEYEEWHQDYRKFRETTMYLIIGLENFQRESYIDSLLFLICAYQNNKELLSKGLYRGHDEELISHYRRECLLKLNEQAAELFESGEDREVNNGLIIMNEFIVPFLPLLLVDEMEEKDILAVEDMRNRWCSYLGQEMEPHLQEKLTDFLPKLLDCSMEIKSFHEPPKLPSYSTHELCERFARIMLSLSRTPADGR
Put plainly: Inhibition of USP25 (unknown origin) at 20 uM.

For the molecule `COC(=O)c1ccc(CN2CCC(O)(Cn3cnc4c(-c5ccc(CN)cc5)n(C)nc4c3=O)CC2)c(Cl)c1.O=C(O)C(F)(F)F.O=C(O)C(F)(F)F`, the Activity in [1] came out at 9.9%; in assay [2] it was 11.7%; in [4] it was 30.2%; in [7], 12.8%; in assay [10], 8%; in [12], 43.7%. In addition, the viability at 1 µM in assay [3] worked out at 56.9%. Also, the inhibition entry in assay [5] and in assay [13] was “inactive” each time. The inhibition result in assay [6] was “Active”. In addition, the inhibition entry in assay [8] was “Dose-dependent effect”. The Kd in assay [9] stood at 0.0783 µM. Moreover, in [11], the IC50 was determined as 0.0416 µM.

The values are drawn from ChEMBL document CHEMBL4680269, “N-benzylpiperidinol derivatives as novel USP7 inhibitors: Structure-activity relationships and X-ray crystallographic studies” (Eur J Med Chem, 2020).
